pKd, pKi: −log10 of the molar value. Read-outs that look alike come from different tables or passages of the source. Marks after values point to notes of the source that are not given here.
How the values were obtained:
CYP2E1 [1] = target: T1, CYP2E1 (Homo sapiens, UniProt P05181); assay: Simulation of hydroxylating activities of CYP2E1 with DROS; assay type: biochemical; conditions: after 10 minutes; for Concentration of hydroxylated product, Control, Cyt b 5 + pNP: Cyt b5, without CYP2E1; for Concentration of hydroxylated product, CYP2E1, pNP: pNP 25 µmol/L, with CYP2E1; for Concentration of hydroxylated product, CYP2E1, Cyt b 5 + pNP: with CYP2E1 and Cyt b5; for Concentration of hydroxylated product, Control, pNP: without CYP2E1
How it was run: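 Reconstituted hydroxylation with diffusible oxygen species used initial pNP 25 µmol/L, DLPC 20 µmol/L and CYP2E1 100 nmol/L (omitted in controls). When present: NADPH 200 µmol/L, CPR 200 nmol/L, Cyt b5 200 nmol/L, H2O2 32 µmol/L, or KO2 ≤16 µmol/L. KO2 was added from a DMSO/15-crown ether substock, giving ~1% DMSO/crown ether in the reaction. Hydroxylated product (nmol/L) was measured after 10 min.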
Target sequence in this assay (P05181 whole entry): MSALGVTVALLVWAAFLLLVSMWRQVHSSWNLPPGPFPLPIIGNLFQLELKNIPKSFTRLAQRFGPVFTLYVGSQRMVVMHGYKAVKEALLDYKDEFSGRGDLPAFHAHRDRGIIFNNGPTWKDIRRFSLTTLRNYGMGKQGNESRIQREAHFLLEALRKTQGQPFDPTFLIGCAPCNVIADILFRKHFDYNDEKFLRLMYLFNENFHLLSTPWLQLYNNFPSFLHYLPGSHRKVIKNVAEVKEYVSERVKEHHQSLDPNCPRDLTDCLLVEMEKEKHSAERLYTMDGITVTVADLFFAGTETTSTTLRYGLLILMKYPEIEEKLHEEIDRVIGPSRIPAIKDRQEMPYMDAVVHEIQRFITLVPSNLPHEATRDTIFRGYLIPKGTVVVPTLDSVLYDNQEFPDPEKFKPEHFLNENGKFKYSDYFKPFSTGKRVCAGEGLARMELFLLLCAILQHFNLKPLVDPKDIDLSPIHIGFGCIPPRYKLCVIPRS
Target sequence in this assay (P16435 2-677 partner): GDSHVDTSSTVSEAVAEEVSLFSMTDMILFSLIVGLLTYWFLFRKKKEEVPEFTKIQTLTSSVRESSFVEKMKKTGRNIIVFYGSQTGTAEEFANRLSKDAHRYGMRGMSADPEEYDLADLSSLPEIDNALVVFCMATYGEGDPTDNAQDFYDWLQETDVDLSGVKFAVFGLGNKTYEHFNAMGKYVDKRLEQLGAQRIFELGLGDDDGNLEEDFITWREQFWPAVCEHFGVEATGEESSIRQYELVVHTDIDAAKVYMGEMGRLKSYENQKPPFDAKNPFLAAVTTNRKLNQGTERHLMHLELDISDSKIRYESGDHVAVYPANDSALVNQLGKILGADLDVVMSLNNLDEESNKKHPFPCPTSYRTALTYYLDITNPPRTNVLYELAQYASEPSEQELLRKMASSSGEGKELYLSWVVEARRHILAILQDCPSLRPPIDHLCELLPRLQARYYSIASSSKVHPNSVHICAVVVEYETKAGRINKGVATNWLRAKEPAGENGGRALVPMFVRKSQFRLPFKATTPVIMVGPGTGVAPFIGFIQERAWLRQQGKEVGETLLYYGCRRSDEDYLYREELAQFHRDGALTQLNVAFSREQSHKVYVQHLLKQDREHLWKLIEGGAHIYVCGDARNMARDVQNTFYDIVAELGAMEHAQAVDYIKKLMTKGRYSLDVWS
Target sequence in this assay (P00167 2-134 partner): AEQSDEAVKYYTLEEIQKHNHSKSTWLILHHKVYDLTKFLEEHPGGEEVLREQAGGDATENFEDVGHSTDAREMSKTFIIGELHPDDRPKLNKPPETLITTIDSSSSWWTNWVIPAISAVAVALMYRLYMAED

B megaterium MTCC 428 = assay: Growth; assay type: cell-based, Bacillus megaterium
E coli DH5α = assay: Growth; assay type: cell-based, Escherichia coli
Escherichia coli DH5α [2] = conditions: 6 hours, control = 100
CYP2E1 [3] = target: T1, CYP2E1; assay: CYP2E1 baculosome pNP hydroxylation; assay type: biochemical; conditions: for Effect on pNC formation: earlier time (10 minutes)
Target sequence in this assay (P05181 whole entry): as the sequence (P05181 whole entry) above

Escherichia coli DH5α [4] = assay: Growth of E coli DH5α transformed with pBTR1; assay type: cell-based; conditions: 4 hours, control = 100
CYP2E1 [5] = target: T1, CYP2E1; assay: Extended CYP2E1-pNP inhibition profiling; assay type: biochemical; conditions: additive up to 50 µmol/L
Target sequence in this assay (P05181 whole entry): as above
Target sequence in this assay (P16435 2-677 partner): as the sequence (P16435 2-677 partner) above
Target sequence in this assay (P00167 2-134 partner): as the sequence (P00167 2-134 partner) above

CYP2E1 [6] = conditions: enzyme taken at 0.1 µmol/L; cited from earlier work

## [O]O [O2 ^˙−]
CYP2E1 [1]
  Concentration of hydroxylated product, Control, Cyt b 5 + pNP: ∼70^b nmol/L
  Concentration of hydroxylated product, CYP2E1, pNP: ∼104^b nmol/L
  Concentration of hydroxylated product, CYP2E1, Cyt b 5 + pNP: ∼499^b nmol/L
  Concentration of hydroxylated product, Control, pNP: ∼88^b nmol/L

## OO [H2O2]
CYP2E1 [1]
  Concentration of hydroxylated product, Control, Cyt b 5 + pNP: Nil
  Concentration of hydroxylated product, CYP2E1, pNP: <10 nmol/L
  Concentration of hydroxylated product, CYP2E1, Cyt b 5 + pNP: ∼74 nmol/L
  Concentration of hydroxylated product, Control, pNP: Nil

## [N-]=[N+]=[N-] [Azide, azide]
B megaterium MTCC 428; azide 10^−6 to 10^−12 M
  Effect on growth: did not impact
B megaterium MTCC 428; azide at mmol/L ranges
  Effect on growth: very effective in curbing the growth
E coli DH5α; azide at mmol/L ranges, compared with B megaterium
  Effect on growth: much less harsh
E coli DH5α; nmol/L concentration of azide
  Effect on growth: inhibitory
E coli DH5α; µmol/L concentration of azide
  Effect on growth: no inhibition whatsoever
Escherichia coli DH5α [2]; azide 10^−3 M, + IPTG
  Relative growth density: 24 (3)
Escherichia coli DH5α [2]; azide 10^−3 M, − IPTG
  Relative growth density: 12 (5)
Escherichia coli DH5α [2]; azide 10^−6 M, + IPTG
  Relative growth density: 79 (5)
Escherichia coli DH5α [2]; azide 10^−6 M, − IPTG
  Relative growth density: 97 (7)
Escherichia coli DH5α [2]; azide 10^−9 M, + IPTG
  Relative growth density: 29 (6)
Escherichia coli DH5α [2]; azide 10^−9 M, − IPTG
  Relative growth density: 41 (6)
Escherichia coli DH5α [2]; azide 10^−12 M, + IPTG
  Relative growth density: 32 (3)
Escherichia coli DH5α [2]; azide 10^−12 M, − IPTG
  Relative growth density: 107 (8)

## O=[N+]([O-])c1ccc(O)cc1 [pNP, para-nitrophenol]
CYP2E1 [3]; read-out: 2E1-pNP KM, substrate constant used for Cheng-Prusoff
  Km: 14 µM

## CCc1oc2ccccc2c1C(=O)c1ccc(OC)cc1 [MeOBzr, methoxybenzarone]
CYP2E1 [3]; calculated from IC50 (website)
  Ki Uncompetitive: 100.9 µM
CYP2E1 [3]; read-out: Ki Competitive, Cheng-Prusoff from IC50, KM 14 µmol/L
  pKi: 4.85
CYP2E1 [3]; read-out: Ki Noncompetitive, calculated from IC50 (website)
  pKi: 3.94

## N[C@@H](Cc1cc(I)c(O)c(I)c1)C(=O)O [DIT, diiodotyrosine]
CYP2E1 [3]; 10 nmol/L additive
  Effect on pNC formation: enhanced reactions
CYP2E1 [3]; high/higher additive concentrations
  Effect on pNC formation: inhibited pNC formation

## Nc1nc[nH]n1 [Amitrol, amitrol]
Escherichia coli DH5α [4]; amitrol 10^−3 M, + IPTG
  Relative growth density: 60 (9)
Escherichia coli DH5α [4]; amitrol 10^−3 M, − IPTG
  Relative growth density: 94 (4)
Escherichia coli DH5α [4]; amitrol 10^−6 M, + IPTG
  Relative growth density: 70 (6)
Escherichia coli DH5α [4]; amitrol 10^−6 M, − IPTG
  Relative growth density: 103 (10)
Escherichia coli DH5α [4]; amitrol 10^−9 M, + IPTG
  Relative growth density: 63 (5)
Escherichia coli DH5α [4]; amitrol 10^−9 M, − IPTG
  Relative growth density: 103 (3)
Escherichia coli DH5α [4]; amitrol 10^−12 M, + IPTG
  Relative growth density: 51 (4)
Escherichia coli DH5α [4]; amitrol 10^−12 M, − IPTG
  Relative growth density: 50 (2)

## Cn1c(=O)[nH]c(=O)c2[nH]cnc21 [3-Methylxanthine (MetXan), 3-Methylxanthine]
CYP2E1 [5]
  Effect on pNP reactions: did not significantly perturb/inhibit

## CCc1oc2ccccc2c1C(=O)c1ccc(O)cc1 [Bzr, benzarone]
CYP2E1 [3]; Ki Competitive, Cheng-Prusoff from IC50, KM 14 µmol/L
  pKi: 5.06
CYP2E1 [3]; Ki Noncompetitive, calculated from IC50 (website)
  pKi: 4.15
CYP2E1 [3]; calculated from IC50 (website)
  Ki Uncompetitive: 62.3 µM
CYP2E1 [3]; initial sampling time
  Inhibition at 10 nmol/L compared to 1 µmol/L: greater extent of inhibition

## c1ccc2[nH]ncc2c1 [indazole]
CYP2E1 [6]
  pKd: 8.30

Reference: article PMC5946624 (Dose-Response, 2018)
